Laboratory results published in ChEMBL document CHEMBL4152256, “Structure-activity relationship of new antimalarial 1-aryl-3-susbtituted propanol derivatives: Synthesis, preliminary toxicity profiling, parasite life cycle stage studies, target exploration, and targeted delivery” (Eur J Med Chem, 2018).

What was measured:
Plasmodium falciparum [1] = test: Antiplasmodial activity against multidrug-resistant Plasmodium falciparum FCR-3 by [3H]-hypoxanthine incorporation assay; type: functional, organism-based, FCR-3/Gambia; conditions: Plasmodium falciparum, FCR-3/Gambia
In short: (§1)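 Blood-stage P. falciparum 3D7 and FCR-3 were tested by a modified [3H]-hypoxanthine incorporation assay. Chloroquine was the reference in all runs.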

Plasmodium falciparum [2] = test: Antiplasmodial activity against chloroquine-sensitive Plasmodium falciparum 3D7 by [3H]-hypoxanthine incorporation assay; type: functional, organism-based; conditions: Plasmodium falciparum, 3D7; in short: as §1
[3] = Cytotoxicity against human HepG2A16 cells by MTT assay; type: cell-based; conditions: HepG2A16 cells
In short: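 MTT viability assay on HepG2-A16 cells, giving CC50 values.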

[4] = Genotoxicity in Salmonella typhimurium TA1535 harboring pSK1002 assessed as survival at 0.125 mg/ml in absence of Sprague-Dawley rat liver S9 fraction after by SOS/umu assay relative to control; type: toxicity, organism-based; conditions: salmonella enterica subsp. enterica serovar typhimurium, read-out: Survival
[5] = Genotoxicity in Salmonella typhimurium TA1535 harboring pSK1002 assessed as umu gene induction at 0.125 mg/ml in absence of Sprague-Dawley rat liver S9 fraction after by SOS/umu assay relative to control; type: toxicity, organism-based; conditions: salmonella enterica subsp. enterica serovar typhimurium, read-out: FC
[6] = Genotoxicity in Salmonella typhimurium TA1535 harboring pSK1002 assessed as survival at 0.125 mg/ml in presence of Sprague-Dawley rat liver S9 fraction after by SOS/umu assay relative to control; type: toxicity, organism-based; conditions: salmonella enterica subsp. enterica serovar typhimurium, read-out: Survival
[7] = Genotoxicity in Salmonella typhimurium TA1535 harboring pSK1002 assessed as umu gene induction at 0.125 mg/ml in presence of Sprague-Dawley rat liver S9 fraction after by SOS/umu assay relative to control; type: toxicity, organism-based; conditions: salmonella enterica subsp. enterica serovar typhimurium, read-out: FC
[8] = Genotoxicity in Salmonella typhimurium TA1535 harboring pSK1002 assessed as survival at 0.063 mg/ml in absence of Sprague-Dawley rat liver S9 fraction after by SOS/umu assay relative to control; type: toxicity, organism-based; conditions: salmonella enterica subsp. enterica serovar typhimurium, read-out: Survival
[9] = Genotoxicity in Salmonella typhimurium TA1535 harboring pSK1002 assessed as umu gene induction at 0.063 mg/ml in absence of Sprague-Dawley rat liver S9 fraction after by SOS/umu assay relative to control; type: toxicity, organism-based; conditions: salmonella enterica subsp. enterica serovar typhimurium, read-out: FC
[10] = Genotoxicity in Salmonella typhimurium TA1535 harboring pSK1002 assessed as survival at 0.063 mg/ml in presence of Sprague-Dawley rat liver S9 fraction after by SOS/umu assay relative to control; type: toxicity, organism-based; conditions: salmonella enterica subsp. enterica serovar typhimurium, read-out: Survival
[11] = Genotoxicity in Salmonella typhimurium TA1535 harboring pSK1002 assessed as umu gene induction at 0.063 mg/ml in presence of Sprague-Dawley rat liver S9 fraction after by SOS/umu assay relative to control; type: toxicity, organism-based; conditions: salmonella enterica subsp. enterica serovar typhimurium, read-out: FC
[12] = Genotoxicity in Salmonella typhimurium TA1535 harboring pSK1002 assessed as survival at 0.031 mg/ml in absence of Sprague-Dawley rat liver S9 fraction after by SOS/umu assay relative to control; type: toxicity, organism-based; conditions: salmonella enterica subsp. enterica serovar typhimurium, read-out: Survival
[13] = Genotoxicity in Salmonella typhimurium TA1535 harboring pSK1002 assessed as umu gene induction at 0.031 mg/ml in absence of Sprague-Dawley rat liver S9 fraction after by SOS/umu assay relative to control; type: toxicity, organism-based; conditions: salmonella enterica subsp. enterica serovar typhimurium, read-out: FC
[14] = Genotoxicity in Salmonella typhimurium TA1535 harboring pSK1002 assessed as umu gene induction at 0.031 mg/ml in presence of Sprague-Dawley rat liver S9 fraction after by SOS/umu assay relative to control; type: toxicity, organism-based; conditions: salmonella enterica subsp. enterica serovar typhimurium, read-out: FC
[15] = Genotoxicity in Salmonella typhimurium TA1535 harboring pSK1002 assessed as survival at 0.016 mg/ml in absence of Sprague-Dawley rat liver S9 fraction after by SOS/umu assay relative to control; type: toxicity, organism-based; conditions: salmonella enterica subsp. enterica serovar typhimurium, read-out: Survival
[16] = Genotoxicity in Salmonella typhimurium TA1535 harboring pSK1002 assessed as umu gene induction at 0.016 mg/ml in absence of Sprague-Dawley rat liver S9 fraction after by SOS/umu assay relative to control; type: toxicity, organism-based; conditions: salmonella enterica subsp. enterica serovar typhimurium, read-out: FC
[17] = Genotoxicity in Salmonella typhimurium TA1535 harboring pSK1002 assessed as umu gene induction at 0.016 mg/ml in presence of Sprague-Dawley rat liver S9 fraction after by SOS/umu assay relative to control; type: toxicity, organism-based; conditions: salmonella enterica subsp. enterica serovar typhimurium, read-out: FC
[18] = Genotoxicity in Salmonella typhimurium TA1535 harboring pSK1002 assessed as survival at 0.008 mg/ml in absence of Sprague-Dawley rat liver S9 fraction after by SOS/umu assay relative to control; type: toxicity, organism-based; conditions: salmonella enterica subsp. enterica serovar typhimurium, read-out: Survival
[19] = Genotoxicity in Salmonella typhimurium TA1535 harboring pSK1002 assessed as survival at 0.008 mg/ml in presence of Sprague-Dawley rat liver S9 fraction after by SOS/umu assay relative to control; type: toxicity, organism-based; conditions: salmonella enterica subsp. enterica serovar typhimurium, read-out: Survival
[20] = Genotoxicity in Salmonella typhimurium TA1535 harboring pSK1002 assessed as umu gene induction at 0.008 mg/ml in presence of Sprague-Dawley rat liver S9 fraction after by SOS/umu assay relative to control; type: toxicity, organism-based; conditions: salmonella enterica subsp. enterica serovar typhimurium, read-out: FC
[21] = Genotoxicity in Salmonella typhimurium TA1535 harboring pSK1002 assessed as survival at 0.004 mg/ml in absence of Sprague-Dawley rat liver S9 fraction after by SOS/umu assay relative to control; type: toxicity, organism-based; conditions: salmonella enterica subsp. enterica serovar typhimurium, read-out: Survival
[22] = Genotoxicity in Salmonella typhimurium TA1535 harboring pSK1002 assessed as umu gene induction at 0.004 mg/ml in absence of Sprague-Dawley rat liver S9 fraction after by SOS/umu assay relative to control; type: toxicity, organism-based; conditions: salmonella enterica subsp. enterica serovar typhimurium, read-out: FC
[23] = Genotoxicity in Salmonella typhimurium TA1535 harboring pSK1002 assessed as survival at 0.002 mg/ml in absence of Sprague-Dawley rat liver S9 fraction after by SOS/umu assay relative to control; type: toxicity, organism-based; conditions: salmonella enterica subsp. enterica serovar typhimurium, read-out: Survival
[24] = Genotoxicity in Salmonella typhimurium TA1535 harboring pSK1002 assessed as umu gene induction at 0.002 mg/ml in absence of Sprague-Dawley rat liver S9 fraction after by SOS/umu assay relative to control; type: toxicity, organism-based; conditions: salmonella enterica subsp. enterica serovar typhimurium, read-out: FC
[25] = Genotoxicity in Salmonella typhimurium TA1535 harboring pSK1002 assessed as survival at 0.002 mg/ml in presence of Sprague-Dawley rat liver S9 fraction after by SOS/umu assay relative to control; type: toxicity, organism-based; conditions: salmonella enterica subsp. enterica serovar typhimurium, read-out: Survival
[26] = Genotoxicity in Salmonella typhimurium TA1535 harboring pSK1002 assessed as umu gene induction at 0.002 mg/ml in presence of Sprague-Dawley rat liver S9 fraction after by SOS/umu assay relative to control; type: toxicity, organism-based; conditions: salmonella enterica subsp. enterica serovar typhimurium, read-out: FC
[27] = Genotoxicity in Salmonella typhimurium TA1535 harboring pSK1002 assessed as survival at 0.001 mg/ml in absence of Sprague-Dawley rat liver S9 fraction after by SOS/umu assay relative to control; type: toxicity, organism-based; conditions: salmonella enterica subsp. enterica serovar typhimurium, read-out: Survival
[28] = Genotoxicity in Salmonella typhimurium TA1535 harboring pSK1002 assessed as umu gene induction at 0.001 mg/ml in absence of Sprague-Dawley rat liver S9 fraction after by SOS/umu assay relative to control; type: toxicity, organism-based; conditions: salmonella enterica subsp. enterica serovar typhimurium, read-out: FC
[29] = Genotoxicity in Salmonella typhimurium TA1535 harboring pSK1002 assessed as survival at 0.001 mg/ml in presence of Sprague-Dawley rat liver S9 fraction after by SOS/umu assay relative to control; type: toxicity, organism-based; conditions: salmonella enterica subsp. enterica serovar typhimurium, read-out: Survival
[30] = Genotoxicity in Salmonella typhimurium TA1535 harboring pSK1002 assessed as umu gene induction at 0.001 mg/ml in presence of Sprague-Dawley rat liver S9 fraction after by SOS/umu assay relative to control; type: toxicity, organism-based; conditions: salmonella enterica subsp. enterica serovar typhimurium, read-out: FC

Compound | IC50 (Plasmodium falciparum [1]) [nM] | IC50 (Plasmodium falciparum [2]) [nM] | CC50 [3] [nM] | viability at 0.125 mg/ml [4] [%] | fold induction at 0.125 mg/ml [5] | viability at 0.125 mg/ml [6] [%] | fold induction at 0.125 mg/ml [7] | viability at 0.063 mg/ml [8] [%] | fold induction at 0.063 mg/ml [9] | viability at 0.063 mg/ml [10] [%] | fold induction at 0.063 mg/ml [11] | viability at 0.031 mg/ml [12] [%] | fold induction at 0.031 mg/ml [13] | fold induction at 0.031 mg/ml [14] | viability at 0.016 mg/ml [15] [%] | fold induction at 0.016 mg/ml [16] | fold induction at 0.016 mg/ml [17] | viability at 0.008 mg/ml [18] [%] | viability at 0.008 mg/ml [19] [%] | fold induction at 0.008 mg/ml [20] | further results
OC(CCN1CC=C(c2ccc(F)cc2)CC1)c1ccc2c(c1)OCO2 (stereo not given) | 1700 | 17400 | 165000 | 116 | 0.8 | 99.6 | 1 | 96.6 | 0.9 | 105 | 0.9 | 113 | 0.8 | 0.7 | 92.5 | 0.9 | 1 | 128 | 96 | 1 | viability at 0.004 mg/ml [21]: 114%; fold induction at 0.004 mg/ml [22]: 0.8; viability at 0.002 mg/ml [23]: 122%; fold induction at 0.002 mg/ml [24]: 0.8; viability at 0.002 mg/ml [25]: 108%; fold induction at 0.002 mg/ml [26]: 1; viability at 0.001 mg/ml [27]: 131%; fold induction at 0.001 mg/ml [28]: 0.5; viability at 0.001 mg/ml [29]: 111%; fold induction at 0.001 mg/ml [30]: 0.7
OC(CCN1CCN(c2ccccc2C(F)(F)F)CC1)c1ccc(F)cc1 (stereo not given) | 1690 | 1010 | 1350 | 25.4 | 1.2 | 21.3 | 1.9 | 28.6 | 1.3 | 89 | 0.8 | 95.5 | 0.8 | 1 | 99.8 | 0.8 | 0.9 | 98.3 | 96.1 | 1 | viability at 0.004 mg/ml [21]: 107%; fold induction at 0.004 mg/ml [22]: 0.9; viability at 0.002 mg/ml [23]: 110%; fold induction at 0.002 mg/ml [24]: 0.8; viability at 0.002 mg/ml [25]: 90.4%; fold induction at 0.002 mg/ml [26]: 1; viability at 0.001 mg/ml [27]: 111%; fold induction at 0.001 mg/ml [28]: 0.9; viability at 0.001 mg/ml [29]: 84.6%; fold induction at 0.001 mg/ml [30]: 1.1
